Laboratory results taken from ChEMBL document CHEMBL4689842, “EUbOPEN Chemogenomics Library wave 1” (2021).

Test system: HEK-293T
Experiment: Multiplex assay against HEK293T;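 on Population Tubulin-Different-Phenotype (%): share of the cells with healthy nuclei that show this phenotype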
Type: toxicity, cell-based
Conditions: human
Procedure, shortened: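 Imaging took place on a CQ1 microscope at 37°C and 5% CO2 once compound had been added to live cells stained at seeding with Hoechst33342, BioTracker Green Microtubule Cytoskeleton Dye, MitoTracker Red and Annexin V Alexa Fluor 680. CellPathfinder machine-learning gating classed cells as Hoechst high-intensity objects or normal cells, classed normal cells as having healthy, pyknosed or fragmented nuclei, and classed pyknosed cells as mitotic or apoptotic. Tubulin, mitochondrial-mass and membrane-permeability phenotypes are per cents of the healthy-nucleus cells.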

[1] = 12 h, 1 µM, compound concentration 1 uM, replicate 1
[2] = 12 h, 1 µM, compound concentration 1 uM, replicate 2
[3] = 12 h, 10 µM, compound concentration 10 uM, replicate 1
[4] = 12 h, 10 µM, compound concentration 10 uM, replicate 2
[5] = 24 h, 1 µM, compound concentration 1 uM, replicate 1
[6] = 24 h, 1 µM, compound concentration 1 uM, replicate 2
[7] = 24 h, 10 µM, compound concentration 10 uM, replicate 1
[8] = 24 h, 10 µM, compound concentration 10 uM, replicate 2
[9] = 48 h, 1 µM, compound concentration 1 uM, replicate 1
[10] = 48 h, 1 µM, compound concentration 1 uM, replicate 2
[11] = 48 h, 10 µM, compound concentration 10 uM, replicate 1
[12] = 48 h, 10 µM, compound concentration 10 uM, replicate 2

## COC(=O)C1=C(C)NC(C)=C(C(=O)OCCCN2CCC(c3ccccc3)(c3ccccc3)CC2)[C@H]1c1cccc([N+](=O)[O-])c1 [NIGULDIPINE]
[1]
  Population Apoptotic (%): 86%
  Population Fragmented Nuclei (%): 7%
  Population Healthy Nuclei (%): 34%
  Population Hoechst High Intensity Objects (%): 9%
  Population Membrane Permeable-Phenotype (%): 2%
  Population Mitochondria Different-Phenotype (%): 98%
  Population Mitotic Cells (%): 13%
  Population Normal (%): 90%
  Population Pyknosed Nuclei (%): 58%
  Population Tubulin-Different-Phenotype (%): 97%
  Total Cell Count: 272
[2]
  Population Apoptotic (%): 91%
  Population Fragmented Nuclei (%): 5%
  Population Healthy Nuclei (%): 32%
  Population Hoechst High Intensity Objects (%): 5%
  Population Membrane Permeable-Phenotype (%): 1%
  Population Mitochondria Different-Phenotype (%): 100%
  Population Mitotic Cells (%): 8%
  Population Normal (%): 94%
  Population Pyknosed Nuclei (%): 62%
  Population Tubulin-Different-Phenotype (%): 98%
  Total Cell Count: 177
[3]
  Population Apoptotic (%): 81%
  Population Fragmented Nuclei (%): 18%
  Population Healthy Nuclei (%): 2%
  Population Hoechst High Intensity Objects (%): 15%
  Population Membrane Permeable-Phenotype (%): 0%
  Population Mitochondria Different-Phenotype (%): 66%
  Population Mitotic Cells (%): 18%
  Population Normal (%): 84%
  Population Pyknosed Nuclei (%): 79%
  Population Tubulin-Different-Phenotype (%): 66%
  Total Cell Count: 266
[4]
  Population Apoptotic (%): 63%
  Population Fragmented Nuclei (%): 6%
  Population Healthy Nuclei (%): 1%
  Population Hoechst High Intensity Objects (%): 7%
  Population Membrane Permeable-Phenotype (%): 66%
  Population Mitochondria Different-Phenotype (%): 0%
  Population Mitotic Cells (%): 36%
  Population Normal (%): 92%
  Population Pyknosed Nuclei (%): 91%
  Population Tubulin-Different-Phenotype (%): 33%
  Total Cell Count: 202
[5]
  Population Apoptotic (%): 86%
  Population Fragmented Nuclei (%): 7%
  Population Healthy Nuclei (%): 41%
  Population Hoechst High Intensity Objects (%): 11%
  Population Membrane Permeable-Phenotype (%): 0%
  Population Mitochondria Different-Phenotype (%): 99%
  Population Mitotic Cells (%): 13%
  Population Normal (%): 88%
  Population Pyknosed Nuclei (%): 50%
  Population Tubulin-Different-Phenotype (%): 97%
  Total Cell Count: 293
[6]
  Population Apoptotic (%): 95%
  Population Fragmented Nuclei (%): 6%
  Population Healthy Nuclei (%): 44%
  Population Hoechst High Intensity Objects (%): 3%
  Population Membrane Permeable-Phenotype (%): 1%
  Population Mitochondria Different-Phenotype (%): 100%
  Population Mitotic Cells (%): 4%
  Population Normal (%): 96%
  Population Pyknosed Nuclei (%): 49%
  Population Tubulin-Different-Phenotype (%): 98%
  Total Cell Count: 181
[7]
  Population Apoptotic (%): 88%
  Population Fragmented Nuclei (%): 20%
  Population Healthy Nuclei (%): 3%
  Population Hoechst High Intensity Objects (%): 12%
  Population Membrane Permeable-Phenotype (%): 11%
  Population Mitochondria Different-Phenotype (%): 66%
  Population Mitotic Cells (%): 11%
  Population Normal (%): 87%
  Population Pyknosed Nuclei (%): 75%
  Population Tubulin-Different-Phenotype (%): 77%
  Total Cell Count: 263
[8]
  Population Apoptotic (%): 79%
  Population Fragmented Nuclei (%): 4%
  Population Healthy Nuclei (%): 1%
  Population Hoechst High Intensity Objects (%): 6%
  Population Membrane Permeable-Phenotype (%): 50%
  Population Mitochondria Different-Phenotype (%): 0%
  Population Mitotic Cells (%): 20%
  Population Normal (%): 93%
  Population Pyknosed Nuclei (%): 94%
  Population Tubulin-Different-Phenotype (%): 0%
  Total Cell Count: 202
[9]
  Population Apoptotic (%): 85%
  Population Fragmented Nuclei (%): 9%
  Population Healthy Nuclei (%): 56%
  Population Hoechst High Intensity Objects (%): 9%
  Population Membrane Permeable-Phenotype (%): 0%
  Population Mitochondria Different-Phenotype (%): 99%
  Population Mitotic Cells (%): 14%
  Population Normal (%): 91%
  Population Pyknosed Nuclei (%): 34%
  Population Tubulin-Different-Phenotype (%): 96%
  Total Cell Count: 300
[10]
  Population Apoptotic (%): 97%
  Population Fragmented Nuclei (%): 6%
  Population Healthy Nuclei (%): 55%
  Population Hoechst High Intensity Objects (%): 8%
  Population Mitochondria Different-Phenotype (%): 98%
  Population Mitotic Cells (%): 2%
  Population Pyknosed Nuclei (%): 37%
  Population Tubulin-Different-Phenotype (%): 99%
  Total Cell Count: 203
[11]
  Population Fragmented Nuclei (%): 24%
  Population Healthy Nuclei (%): 3%
  Population Hoechst High Intensity Objects (%): 14%
  Population Membrane Permeable-Phenotype (%): 22%
  Population Mitochondria Different-Phenotype (%): 66%
  Population Normal (%): 85%
  Population Pyknosed Nuclei (%): 72%
  Population Tubulin-Different-Phenotype (%): 55%
  Total Cell Count: 283
[12]
  Population Apoptotic (%): 93%
  Population Fragmented Nuclei (%): 11%
  Population Healthy Nuclei (%): 6%
  Population Hoechst High Intensity Objects (%): 5%
  Population Membrane Permeable-Phenotype (%): 41%
  Population Mitochondria Different-Phenotype (%): 75%
  Population Mitotic Cells (%): 6%
  Population Normal (%): 94%
  Population Pyknosed Nuclei (%): 82%
  Population Tubulin-Different-Phenotype (%): 66%
  Total Cell Count: 201
